Active and inactive are the calls of the source. Unless noted, no cut-off for these calls is given here.
Experiments:
[1] = biological target: T1, Toll-like receptor 4 (Mus musculus) (UniProt Q9QUK6); experiment: Inhibition of TLR4 in BALB/c mouse BMDM assessed as downregulation of LPS-stimulated IL-6 level at 5 ug/ml preincubated for 18 hrs followed by LPS challenge measured after 24 hrs by ELISA relative to control
T1 sequence (whole entry): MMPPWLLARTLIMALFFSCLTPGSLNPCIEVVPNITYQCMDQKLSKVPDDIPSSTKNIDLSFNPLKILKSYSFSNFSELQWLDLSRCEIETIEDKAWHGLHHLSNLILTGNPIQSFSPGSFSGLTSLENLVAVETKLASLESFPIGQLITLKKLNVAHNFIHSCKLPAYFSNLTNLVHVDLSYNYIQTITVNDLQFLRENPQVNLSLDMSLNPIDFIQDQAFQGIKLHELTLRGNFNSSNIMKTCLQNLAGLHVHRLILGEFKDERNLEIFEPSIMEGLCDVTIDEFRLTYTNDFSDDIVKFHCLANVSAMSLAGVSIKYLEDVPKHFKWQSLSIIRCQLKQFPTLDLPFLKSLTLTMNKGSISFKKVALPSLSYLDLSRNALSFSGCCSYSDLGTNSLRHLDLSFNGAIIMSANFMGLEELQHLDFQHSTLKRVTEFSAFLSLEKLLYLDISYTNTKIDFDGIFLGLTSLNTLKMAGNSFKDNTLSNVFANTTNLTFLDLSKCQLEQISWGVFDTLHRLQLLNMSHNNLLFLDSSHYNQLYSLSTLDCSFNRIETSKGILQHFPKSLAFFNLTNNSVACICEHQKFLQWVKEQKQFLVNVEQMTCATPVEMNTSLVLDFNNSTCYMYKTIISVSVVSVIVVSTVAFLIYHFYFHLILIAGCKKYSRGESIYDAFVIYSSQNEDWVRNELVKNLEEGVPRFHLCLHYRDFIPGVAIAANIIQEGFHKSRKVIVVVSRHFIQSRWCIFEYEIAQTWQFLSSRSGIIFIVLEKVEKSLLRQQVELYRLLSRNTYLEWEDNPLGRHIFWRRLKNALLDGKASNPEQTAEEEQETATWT
Outline: (§1)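 BALB/c male bone marrow macrophages were differentiated 7 days with L929 supernatant (≥99% CD11b+/F4/80+). Cells were plated at 2 × 10^5/well in triplicate, rested overnight, and given compounds at 5 μg/mL for 18 h. They were then stimulated with 100 ng/mL S. minnesota LPS, 10 ng/mL Pam3CSK4 (BLP) or 0.01 μM CpG for 24 h. Supernatant IL-12p40 and IL-6 were measured by ELISA (sensitivity 16 pg/mL).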

TLR2/TLR6 (Mus musculus) [2] = biological target: T2, TLR2/TLR6 (Mus musculus) (UniProt Q9QUN7+Q9EPW9); experiment: Inhibition of TLR2/6 in BALB/c mouse BMDM assessed as downregulation of BLP-stimulated IL-12p40 level at 5 ug/ml preincubated for 18 hrs followed by BLP challenge measured after 24 hrs by ELISA relative to control; assay type: protein-complex assay; outline: as §1
[3] = biological target: T1, Toll-like receptor 4 (Mus musculus); experiment: Inhibition of TLR4 in BALB/c mouse BMDM assessed as reduction of LPS-stimulated IL-6 production at 5 ug/ml preincubated for 18 hrs followed by LPS challenge measured after 24 hrs by ELISA; outline: as §1
Mus musculus [4] = experiment: (§2) Antiinflammatory activity in DBA/1 mouse collagen-induced arthritis model assessed as reduction in number of PMA/ionomycin-stimulated CD4+ T cells expressing IFNgamma at 50 ug/kg, sc administered 2 days prior to collagen challenge continued till day 21 post collagen challenge by flow cytometric analysis relative to control; assay type: functional, organism-based; details: T-cell
Outline: (§3)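 CIA mice given test agent (1 μg/dose) or PBS subcutaneously on days −2, 0 and 21. Draining lymph node cells (10^6/mL) in complete RPMI were stimulated ± 50 ng/mL PMA plus 500 ng/mL ionomycin, with 10 μg/mL brefeldin A for 5 h at 37 °C. Cells were surface-stained for CD4, CD8 and γδ, fixed and permeabilized, then stained for intracellular IFNγ and IL-17A. Gating used isotype controls. Cell numbers per individual mouse; naive n = 7, treated groups n = 13.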

[5] = biological target: T1, Toll-like receptor 4 (Mus musculus); experiment: Inhibition of TLR4 in ovalbumin pulsed C57BL/6 mouse BMDC co-cultured with OT-2 CD4+ T cells assessed as reduction of LPS-induced IL-17 production at 5 ug/mL after 3 days by ELISA; assay type: cell-based; details: T-cell
Outline: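 C57BL/6 bone marrow DCs ± compound (5 μg/mL) were treated ± LPS, pulsed with OVA peptide, and cocultured 3 days with naive OT-II CD4+ T cells. IL-17A was measured by ELISA. Responses were normalized to the LPS response at 10, 100 and 300 nM OVA. Values are mean ± SEM, pooled from four experiments.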

TLR2/TLR6 (Mus musculus) [6] = biological target: T2, TLR2/TLR6 (Mus musculus); experiment: Inhibition of TLR2/6 in BALB/c mouse BMDM assessed as downregulation of BLP-stimulated IL-6 level at 5 ug/ml preincubated for 18 hrs followed by BLP challenge measured after 24 hrs by ELISA relative to control; assay type: protein-complex assay; outline: as §1
Mus musculus [7] = experiment: Antiinflammatory activity in DBA/1 mouse collagen-induced arthritis model assessed as reduction in serum level of IL-17 at 50 ug/kg, sc administered 2 days prior to collagen challenge continued till day 21 post collagen challenge by ELISA; assay type: functional, organism-based
Outline: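 Serum IL-17 was measured by ELISA in CIA mice dosed subcutaneously (1 μg/dose or PBS) on days −2, 0 and 21. Values are the mean of triplicate analyses per individual mouse (PBS n = 12, treated n = 13).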

Mus musculus [8] = experiment: as §2, with “effect on” for “reduction in”, “gammadelta+” for “CD4+”; assay type: functional, organism-based; details: T-cell
Mus musculus [9] = experiment: as §2, with “total DLN” for “CD4+ T”, “IL-17” for “IFNgamma”; assay type: functional, organism-based; outline: as §3
[10] = biological target: T1, Toll-like receptor 4 (Mus musculus); experiment: Inhibition of TLR4 in C57BL/6 mouse BMDC assessed as reduction of LPS-induced TNF-alpha production at 5 ug/mL preincubated for 2 hrs prior to LPS challenge measured after 24 hrs by ELISA
Outline: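 C57BL/6 bone marrow DCs were generated in complete RPMI with 10 ng/mL GM-CSF. They were preincubated ± compound at 5 μg/mL for 2 h, then stimulated with LPS for 24 h. TNF-α, IL-6 and IL-23 in conditioned medium were measured by ELISA. Values are means of triplicates ± SEM pooled from 4 experiments.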

For `CN(C)CCS(=O)(=O)Cc1ccc(Br)cc1`, the inhibition [1] was “Active”, the inhibition (TLR2/TLR6 (Mus musculus) [2]) was “Active” and the inhibition [3] was “Active”. The Activity (Mus musculus [4]) was “Active”, the inhibition [5] was “Active” and the inhibition (TLR2/TLR6 (Mus musculus) [6]) was “inactive”. The Activity (Mus musculus [7]) was “inactive”, the Activity (Mus musculus [8]) was “inactive” and the Activity (Mus musculus [9]) was “Active”. For the same molecule, the inhibition [10] was “Active”.

From ChEMBL document CHEMBL3108700, “Designing anti-inflammatory drugs from parasitic worms: a synthetic small molecule analogue of the Acanthocheilonema viteae product ES-62 prevents development of collagen-induced arthritis” (J Med Chem, 2013)
